Screening data from PubChem.
Wnt act: activates Wnt/beta-catenin signaling in a reporter cell assay. activator, plate reader. activation, % at 9.35 µM. actives 1.2% (n = 300,000); in the data active = activation above about 30%, passing the limit was not always enough; inconclusive = no clear call, values can overlap the other calls;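 note: 0% = neutral control wells and 100% = positive control wells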
MITF act: activators of MITF-driven TRPM1 promoter activity in SK-MEL-5 cells; SK-MEL-5 TRPM1-promoter luciferase, 24 h; % of positive control, neutral wells = 0; activation, % at 12.5 µM; AID 588334; actives 0.75% (n = 300,000);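 active = mean activation of at least 80% with every replicate also reaching 80%; inconclusive = mean reaches 80% but some replicate falls short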;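 note: 0% = neutral control wells and 100% = parthenolide positive control wells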
ERAP1 inh: blocks human ERAP1 aminopeptidase activity; actives 0.15% (n = 340,000); recombinant ERAP1, Leu-AMC fluorescence, 60 min; Q9NZ08; inhibition, % at 10.7 µM;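 active = mean replicate inhibition of at least 30%, or all replicates individually reaching that 30% level; inactive = mean below 30% and not every replicate reaching it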;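 note: 0% = neutral control wells and 100% = L-leucinethiol positive control wells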
Target sequence (Q9NZ08 whole entry, looked up): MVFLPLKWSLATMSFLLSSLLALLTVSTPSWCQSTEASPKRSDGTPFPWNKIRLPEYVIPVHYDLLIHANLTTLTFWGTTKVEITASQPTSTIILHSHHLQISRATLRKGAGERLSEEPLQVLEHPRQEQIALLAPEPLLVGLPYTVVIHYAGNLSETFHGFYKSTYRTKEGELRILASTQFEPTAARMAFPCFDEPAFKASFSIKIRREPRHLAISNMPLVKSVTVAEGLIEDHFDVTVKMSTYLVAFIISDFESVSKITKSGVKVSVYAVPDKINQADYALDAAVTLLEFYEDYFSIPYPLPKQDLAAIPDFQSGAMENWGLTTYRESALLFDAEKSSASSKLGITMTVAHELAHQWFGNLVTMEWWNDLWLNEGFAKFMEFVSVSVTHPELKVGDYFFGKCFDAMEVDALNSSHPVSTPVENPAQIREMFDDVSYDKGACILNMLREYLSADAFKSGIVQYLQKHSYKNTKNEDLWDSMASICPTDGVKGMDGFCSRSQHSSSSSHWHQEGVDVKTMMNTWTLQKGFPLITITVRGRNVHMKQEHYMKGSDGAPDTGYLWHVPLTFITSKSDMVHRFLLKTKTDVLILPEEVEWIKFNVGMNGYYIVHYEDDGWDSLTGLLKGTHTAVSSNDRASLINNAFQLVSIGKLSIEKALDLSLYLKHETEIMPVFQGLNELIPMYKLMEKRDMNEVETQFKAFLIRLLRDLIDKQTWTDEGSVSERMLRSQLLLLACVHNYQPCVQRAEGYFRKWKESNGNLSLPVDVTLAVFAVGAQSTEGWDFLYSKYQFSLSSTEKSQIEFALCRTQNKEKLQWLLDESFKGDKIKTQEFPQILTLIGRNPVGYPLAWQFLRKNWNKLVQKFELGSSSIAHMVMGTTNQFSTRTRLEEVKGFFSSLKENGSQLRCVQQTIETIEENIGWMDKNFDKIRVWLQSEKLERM
Cneo AK release: causes C. neoformans cell lysis | adenylate kinase release luminescence, 4 h; normalised: neutral wells 0, clomiphene wells 100 | lysis activity, % at 15 µM | actives 0.2% (n = 360,000);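 active = mean lysis activity across replicates of at least 80%, whatever share of replicates individually reach that level; inactive = mean lysis activity below 80%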
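Material: C. neoformans cells | Amount: Yeast cell density of 5 × 10^6 cells/mL | Medium: Fresh YPD growth medium | Dosing: Single dose | Times: Static 4 h at 37 °C with compound, 1 h detection | Detection: AK luminescence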
HIV Env fusion: inhibitors of HIV Env-mediated cell fusion. HeLa-JRFL Env/CEM21 cell fusion, luciferase. AID 651610. inhibition, % at 12.3 µM. actives 1.1% (n = 360,000);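 active = mean replicate inhibition score of at least 50 and every replicate individually at or above 50; inconclusive = only one of the two criteria met; inactive = mean below 50 and not all replicates reaching 50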;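 note: 0% = plate neutral controls and 100% = maraviroc near 300 nM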
esBAF inh: SWI/SNF esBAF complex inhibition. mouse ES cells, Bmi1-luciferase knock-in reporter, 24 h; 100% = twice the neutral-well signal. reporter increase, % at 12.5 µM. actives 2% (n = 350,000). AID 602393; in the data active = activation above about 40%; inconclusive = no clear call, values can overlap the other calls;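 note: 0% = median of the plate's neutral control wells and 100% = double that signal; a rise in the Bmi1 reporter signal indicates esBAF inhibition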
Starred values were filed as active, the others as inactive; u = inconclusive; x = no result shown; [ ] = remark or other dose. Rows were chosen to be rich in hits. Some 3.5% of all compounds tested hit in one or more screens of this group.

SMILES	Wnt act	MITF act	ERAP1 inh	Cneo AK release	HIV Env fusion	esBAF inh
Cc1ccc2c(c1)[nH]c1c(N3CCN(Cc4ccccc4)CC3)ncnc12	-11	-11	x	-6	63*	9
C[C@H](CO)N1C[C@H](C)[C@@H](CN(C)Cc2ccccc2)Oc2ccc(NC(=O)Nc3ccccc3)cc2CC1=O	x	x	1	-1	-2[16.7 µM]	0
N#C[C@@H]1[C@H](c2ccc(-c3ccccc3F)cc2)[C@@H](CO)N1C(=O)c1ccccn1	x	x	1	-2	57*[16.7 µM]	-9
CN(C)CCCN=c1cc(-c2ccccc2)oc2ccc(Cl)cc12	12	84*	1	x	-54	x
O=C(Nc1ccc(F)cc1)N1C[C@@H]2[C@H](c3ccccc31)[C@H](CO)N2C(=O)Cc1cccnc1	x	x	-3	1	x	6
CSCC(=O)N1CCC(n2nccc2NC(=O)c2ccc3c(c2)OCO3)CC1	13	30	3	-3	-13	58*
CN(C)CCNc1nc2sc3c(c2c(=O)n1Cc1ccccc1)CCCCC3	-7	-4	0	-7	0	-4
Cc1cc(NC(=O)c2ccccc2)ncc1NC(=O)c1ccco1	38*	32	x	-3	-131	x
Cc1ccc(S(=O)(=O)N[C@H]2CC[C@H](CCNC(=O)c3ccccc3F)O[C@@H]2CO)cc1	x	x	-1	55	11[16.7 µM]	8
CCC(=O)N1C[C@H](C)[C@H](OC)CN(C)C(=O)c2ccc(NC(=O)Nc3ccc(Cl)cc3)cc2OC[C@@H]1C	x	x	x	x	15[16.7 µM]	0
CCOC(=O)N=Nc1c(O)n(CC(=O)OC)c2ccccc12	2	1	x	2	10	x
C[C@@H]1CN([C@H](C)CO)C(=O)c2c(c3ccccc3n2C)-c2ccccc2CO[C@H]1CN(C)C(=O)Cc1ccccc1	0	x	1	13	-32	5
Cc1c(CCC(=O)NCCCCCC(=O)O)c(=O)oc2cc3occ(-c4ccccc4)c3cc12	2	-3	35*	0	-1	-11
COC(=O)[C@]12C[C@H](CC(=O)N3CCN(C(=O)c4ccco4)CC3)C(=O)N(CCC3=CCCCC3)C1=C[C@H](C(C)(C)C)O[C@@H]2C	-3	x	1	x	74*	x
CCCCCCCCCCOC(=O)Cn1c(COc2ccccc2OC)[n+](C)c2ccccc21	-8	x	x	5	86*	-26
CCCC(=O)Nc1nc(-c2ccccc2)ns1	u	u	x	x	-30	x
CCCOC(=O)c1ccc(-c2ccc(C=O)o2)cc1	29	27	-3	-6	x	76*
CCNCc1ccccc1OCc1ccccc1	0	5	1	x	2	x
COc1ccccc1NC(=O)CSc1nnc(-c2ccc(C)cc2)o1	58*	x	x	-2	-308	-13
C[C@@H]1CN([C@H](C)CO)C(=O)c2cc(NC(=O)Nc3ccccc3)ccc2O[C@@H](C)CCCCO[C@H]1CN(C)Cc1ccncc1	x	x	-3	0	7[16.7 µM]	x
CC(C)(CNC(=O)c1ccc(-c2ccccc2Cl)o1)N1CCOCC1	9	70	-7	0	-72	71*
CCc1ccc(C(C(=O)NC2CCCC2)N(C(=O)/C=C/C(=O)Nc2cc(C)on2)c2ccccc2C)cc1 (stereo unspecified)	-1	7	x	x	77*	x
CCn1ccnc1CNC(=O)CC1C(=O)NCCN1Cc1ccccc1F (stereo unspecified)	1	1	x	0	-9	x
C/C(=N\N=C(/N)c1nonc1N)c1ccc2c(c1)OCO2	12	x	3	-10	39	61*
C[C@@H]1CCCCO[C@H](CN(C)C)[C@@H](C)CN([C@H](C)CO)C(=O)c2cc(NC(=O)Cc3ccccc3)ccc2O1	x	x	x	x	-2[16.7 µM]	-6
SMILES	Wnt act	MITF act	ERAP1 inh	Cneo AK release	HIV Env fusion	esBAF inh
c1ccc2sc(Nc3nc4cc5c(cc4s3)OCO5)nc2c1	x	66	x	-2	-167	69*
COCCNc1nc2sc3c(c2c(=O)n1Cc1ccco1)CCCCC3	20	39	-1	-3	-6	75*
Cc1ccc(O)c(C(=O)CC(=O)c2ccc(Cl)cc2)c1	7	x	-7	-4	-39	35
CCOC(=O)C1=C(c2ccccc2)NC(SCC(=O)Nc2ccc(C)cc2)=C(C#N)C1c1ccco1 (stereo unspecified)	-4	-12	-2	-1	x	-1
CCc1nnc(NC(=O)c2oc3ccc(Br)cc3c2C)s1	9	44	2	x	-67	x
COCC(=O)Nc1ccc2c(c1)C(=O)N(C)C[C@H](OC)[C@H](C)CN(C(=O)c1ccccn1)[C@@H](C)CO2	x	x	2	-4	x	-1
O=C(Cn1ncc(Cl)c(Cl)c1=O)NC(=O)NC1CCCCC1	0	x	-2	x	61*	x
O=C(C[C@@H]1C[C@H]2c3cc(NC(=O)C4CCOCC4)ccc3O[C@H]2[C@@H](CO)O1)NC1CCCCC1	x	x	-1	-4	x	4
O=C(Nc1cccn2ncnc12)c1ccc(Cl)cc1	6	29	x	-2	19	15
CN(C)C(=O)C[C@@H]1CC[C@@H]2[C@H](COC[C@@H](O)CN2CC2CCCC2)O1	x	x	1	-3	x	-2
O=C(N[C@H]1C=C[C@H](CC(=O)N2CCOCC2)O[C@@H]1CO)c1ccc2c(c1)OCO2	x	x	-2	-4	15[16.7 µM]	1
COc1cc(C)ccc1OCc1cc(C(=O)N2CCC(c3ccc(F)cc3)C2)no1 (stereo unspecified)	41*	82*	-2	-6	-34	82*
C[C@@H]1CCCCO[C@H](CN(C)Cc2ccccc2)[C@H](C)CN([C@@H](C)CO)C(=O)c2cc(NS(=O)(=O)c3ccc(Cl)cc3)ccc2O1	x	x	0	7	-11[16.7 µM]	5
COC(=O)c1sccc1NC(=O)c1ccc(C)o1	-1	-2	x	-1	-40	5
CCOC(=O)c1c(C)c(C(=O)NCc2cccnc2)c(C)n1CC	x	-10	x	x	-53	-9
CC(C)c1nnc(NC(=O)CCS(=O)(=O)c2nc(-c3cccs3)cc(C(F)(F)F)n2)s1	x	x	x	x	85*	-14
